Compounds with a hit are over-represented: about 3.7% of the library has one in this group of screens.
KCNK9 inh: human KCNK9 channel inhibition. HEK293 KCNK9, FluxOR thallium flux fluorescence; active compounds read low. 310,000 compounds, 1.2% hits. B-score at 10 µM;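 active = ratio B-score over 3 SD below the library mean, with starting fluorescence within 5 SD of its mean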;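 note: negative B-score means less thallium flux so channel inhibition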
KCNK3 block: human KCNK3 channel inhibition, primary screen; O14649; CHO-KCNK3 thallium flux, FluxOR fluorescence; active compounds read low; B-score at 10 µM; 340,000 compounds, 0.84% hits; AID 602410;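 active = B-score under library mean minus 4 SD, starting fluorescence ratio at most library mean plus 5 SD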;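 note: more negative B-score means stronger inhibition of thallium flux through KCNK3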
KCNQ1 act: potentiators or activators of human KCNQ1 potassium channel; P51787; CHO-K1 KCNQ1, thallium flux FluxOR fluorescence; active compounds read high; B-score at 10 µM; 310,000 compounds, 0.35% hits; AID 2648;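 active = fluorescence ratio B-score, a plate-corrected score, at least three library SD, with initial intensity B-score within 5 SD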
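Test system: CHO-K1 cells stably expressing KCNQ1 / Medium: assay buffer / Also added: depolarizing K+/Tl+ stimulus, K2SO4 and Tl2SO4 each 12.5 mM in 5x stock / Incubation: 90 min dye loading and 20 min compound exposure, both at room temperature / Signal: thallium influx via FluxOR fluorescence, kinetic imaging / Evaluation: B score of baseline-normalized fluorescence ratio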
Kir21 block: inhibitors of mouse Kir2.1 inward-rectifier potassium channel. P35561. HEK293-Kir2.1, FluxOR thallium flux fluorescence; active compounds read low. B-score at 10 µM. 310,000 compounds, 0.85% hits. AID 1672;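 active = fluorescence ratio B-score at or below minus 3 SD of library scores, with starting-brightness B-score within 2 SD, cut at about -4.2 in these data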;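 note: channel flux triggered by added potassium and thallium sulfate stimulus; B-score of peak minus minimum fluorescence over baseline after thallium stimulus; more negative B-score means stronger Kir2.1 block with less thallium influx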
KCNQ1 block: human KCNQ1 channel inhibition. CHO-K1 KCNQ1, FluxOR thallium flux fluorescence; active compounds read high. 310,000 compounds, 1.3% hits. AID 2642. B-score at 10 µM. P51787;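 active = compounds whose thallium flux B-score, printed positive for inhibition, exceeds three library SD while starting fluorescence stays within three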;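 note: channel opened by potassium depolarization with thallium stimulus after 20 min compound exposure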
hERG protect: compounds protecting human hERG from proarrhythmic drug block; 310,000 compounds, 0.51% hits; activation (rescue from dofetilide block), less the hit threshold, % at 10 µM; Q12809; CHO-hERG, FluxOR thallium flux, dofetilide IC70 present;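 active = activation above the mean of controls blocked by dofetilide plus 5 SD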;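 note: thallium influx through hERG after potassium depolarization seen as dye fluorescence rise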
Target sequence (Q12809 whole entry, looked up): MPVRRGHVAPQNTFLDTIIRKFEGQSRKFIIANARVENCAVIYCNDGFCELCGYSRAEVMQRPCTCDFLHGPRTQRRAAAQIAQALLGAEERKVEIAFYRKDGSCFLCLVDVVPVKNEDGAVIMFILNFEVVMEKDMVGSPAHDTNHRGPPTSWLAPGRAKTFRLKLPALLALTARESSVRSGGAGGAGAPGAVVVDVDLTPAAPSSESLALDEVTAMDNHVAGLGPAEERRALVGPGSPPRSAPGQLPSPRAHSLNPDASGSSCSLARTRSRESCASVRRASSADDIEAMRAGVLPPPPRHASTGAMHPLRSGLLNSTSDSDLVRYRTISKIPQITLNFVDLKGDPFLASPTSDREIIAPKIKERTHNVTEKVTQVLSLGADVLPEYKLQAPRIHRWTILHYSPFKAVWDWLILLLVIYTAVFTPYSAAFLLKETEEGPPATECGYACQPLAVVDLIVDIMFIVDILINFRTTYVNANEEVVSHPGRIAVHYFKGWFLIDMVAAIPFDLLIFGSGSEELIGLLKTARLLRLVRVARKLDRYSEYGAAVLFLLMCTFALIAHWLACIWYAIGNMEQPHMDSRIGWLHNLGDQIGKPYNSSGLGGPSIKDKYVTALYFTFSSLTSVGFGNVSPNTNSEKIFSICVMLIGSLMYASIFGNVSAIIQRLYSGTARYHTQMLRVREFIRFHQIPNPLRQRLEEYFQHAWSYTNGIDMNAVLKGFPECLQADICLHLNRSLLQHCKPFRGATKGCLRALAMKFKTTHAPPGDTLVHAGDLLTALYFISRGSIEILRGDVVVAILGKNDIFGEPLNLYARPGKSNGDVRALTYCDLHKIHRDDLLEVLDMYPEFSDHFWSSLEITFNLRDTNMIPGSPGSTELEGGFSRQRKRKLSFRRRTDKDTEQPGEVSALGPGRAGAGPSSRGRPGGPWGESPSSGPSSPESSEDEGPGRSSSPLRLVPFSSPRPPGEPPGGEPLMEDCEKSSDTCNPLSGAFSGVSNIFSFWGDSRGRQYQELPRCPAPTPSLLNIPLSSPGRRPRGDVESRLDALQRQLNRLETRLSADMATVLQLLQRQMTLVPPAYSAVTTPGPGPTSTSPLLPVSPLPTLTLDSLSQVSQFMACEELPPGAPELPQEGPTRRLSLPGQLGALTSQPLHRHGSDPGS
Numbers stand for hits; – = inactive; · = no result shown.

SMILES	KCNK9 inh	KCNK3 block	KCNQ1 act	Kir21 block	KCNQ1 block	hERG protect
Cn1c(SCc2c(Cl)cccc2Cl)nc(C(F)(F)F)cc1=O	-6.7	–	–	–	–	–
CNC(=O)c1c(NC(=O)c2ccc(S(=O)(=O)N(C)c3ccccc3)cc2)sc2c1CCN(C(C)C)C2	-8.12	·	–	–	–	–
CCc1noc(C)c1C(=O)N1CCN(S(=O)(=O)c2cccs2)CC1	–	–	–	–	–	–
N/C(=N\OC(=O)CC(c1ccccc1)c1ccccc1)c1cccnc1	–	–	–	–	–	4.6
COc1ccc(C(=O)CCS(=O)(=O)c2ccc(F)cc2)cc1OC	–	–	24	–	–	–
Cc1ccc(NS(=O)(=O)c2cc(C(=O)O)ccc2Cl)cc1	–	–	–	–	–	–
O=C(O)C(Cc1ccccc1)N1C(=O)c2c(Cl)c(Cl)c(Cl)c(Cl)c2C1=O (stereo not drawn)	–	–	–	–	6	–
Cc1cc(C)c(C#N)c(N2CCN(C(=O)C3COc4ccccc4O3)CC2)n1 (stereo not drawn)	·	–	·	·	·	·
CN(C(=O)c1ccco1)c1nnc(C23CC4CC(CC(C4)C2)C3)s1	–	–	–	–	–	–
CN(C)CCCNc1ncnc2oc(-c3ccccc3)c(-c3ccccc3)c12	–	–	–	-4.6	–	–
CN(Cc1ccco1)C(=O)CSc1nn2c(=O)c(C(C)(C)C)nnc2s1	·	–	·	·	·	·
Cc1ccc(C)c(NC(=O)CSc2nc(C)cs2)c1	·	–	·	·	·	·
COc1cc(NC(=O)CN(C)S(=O)(=O)c2ccc3c(c2)CC(C)N3C(C)=O)cc(OC)c1OC (stereo not drawn)	–	–	–	–	–	–
O=C(CSc1cn[nH]n1)Nc1cccc(C(F)(F)F)c1	-7.5	–	–	–	–	–
Fc1ccc(C(CCNCc2cccs2)c2ccco2)cc1 (stereo not drawn)	–	–	–	-4.5	–	–
CCOc1ccc(C(=O)Nc2cc(C)on2)cc1OCC	–	–	–	–	–	4.9
C/C(=N/NC(=O)c1cc(-c2ccccc2)nc2c(Cl)cccc12)c1cccnc1	–	–	–	–	–	–
CCC1C/C(=C\c2cc(OC)c(OC)cc2OC)C(=O)/C(=C/c2cc(OC)c(OC)cc2OC)C1 (stereo not drawn)	–	-11	–	–	7	–
CC(C)NC(=O)N(C)C[C@H]1Oc2c(NC(=O)Nc3ccccc3)cccc2C(=O)N([C@H](C)CO)C[C@@H]1C	·	–	·	·	·	·
CCSc1nnc([C@H](Cc2ccccc2)NC(=O)OC(C)(C)C)o1	–	–	–	–	–	–
CCOc1ccc(CN(CCC#N)C(=S)NC(=O)c2ccccc2)cc1	–	–	11	–	–	–
CCOC(=O)c1nnn(-c2nonc2N)c1-c1ccccc1Cl	–	–	–	-4.9	–	–
CCN(CC)c1ccc(/C=N/NC(=O)c2nnn(-c3nonc3N)c2C(C)C)c(O)c1	–	–	–	–	7	–
Clc1ccc2nc(C3CCN(Cc4ccccc4)CC3)[nH]c2c1	–	–	–	-6.8	–	–
Fc1cccc(CO/N=C/c2c(-c3ccccc3)nc3ccc(Cl)cn23)c1	-6.62	–	–	–	–	6.7
SMILES	KCNK9 inh	KCNK3 block	KCNQ1 act	Kir21 block	KCNQ1 block	hERG protect
O=C(Nc1nc(=O)c2ccccc2s1)c1ccccc1	–	–	11	–	–	–
O=[N+]([O-])/C(C(Cl)=C(Cl)Cl)=C(/Sc1ccccc1)N1CCCCC1	–	–	–	–	–	–
Cc1cccc(CNc2ccc(S(=O)(=O)N3CCCCC3)cc2)c1	·	-9.9	·	·	·	·
CC(Sc1nc2ccccc2s1)C(=O)NC1CCCc2ccccc21 (stereo not drawn)	–	–	–	-5.8	–	–
COc1ccc(CCNC(=O)CSc2ccsc2[N+](=O)[O-])cc1OC	–	–	–	-4.49	–	–
O=C(NC(=S)NCc1ccccc1)c1ccc(Br)o1	–	–	59	–	–	39.1
COc1ccccc1NC(=O)Nc1nc(CC(=O)NCc2ccccn2)cs1	–	–	–	–	–	–
COc1ccc2cc(C(N)=O)/c(=N/NC(=O)c3ccco3)oc2c1	–	–	–	–	–	–
CC(=O)N(CCC(Cc1ccccc1)c1ccc2c(c1)OCO2)Cc1ccc(Cl)cc1 (stereo not drawn)	-7.3	-8.9	–	–	11	–
COc1cc(SC#N)ccc1N=Cc1c(C)[nH]n(-c2ccc(Cl)cc2)c1=O	–	–	–	–	–	–
COC(=O)C(CC(C)C)NC(=O)c1ccc([N+](=O)[O-])c(C)c1 (stereo not drawn)	–	–	–	–	–	4.6
O=C(Nc1ccc(S(=O)(=O)N2CCOCC2)cc1)c1cccc(Br)c1	–	–	–	–	–	–
COc1ccc(S(=O)(=O)N2CCN(CC(=O)NC3CC3)CC2)cc1	–	–	–	–	–	–
C#CCNC(=O)C1=C[C@@H](c2ccccc2)C[C@@H](OCc2ccc(CO)cc2)O1	–	–	–	-5.6	–	–
O=S(=O)(Nc1cccc(-n2cnnn2)c1)c1cccc(Cl)c1	–	–	8	–	–	–
Cc1cc(C)c2c(=O)n(CC(=O)NCCCN3CCOCC3)sc2n1	–	–	–	–	–	–
CCOC(=O)c1c(NC(=O)CCNCc2ccco2)sc2c1CCC2	–	·	–	-17	–	–
Cc1cc(OCc2cccc(S(=O)(=O)N3CCOCC3)c2)ccc1Cl	·	-9.6	·	·	·	·
CN1Cc2sc(NC(=S)NC(=O)c3ccccc3)c(C#N)c2CC1(C)C	–	–	–	–	8	–
Cc1ccc(OCC(=O)NCCCNC(=O)c2cccnc2)cc1	–	–	–	–	–	–
OCCNCc1cccc(OCc2ccc(Cl)cc2)c1	–	–	–	-8.71	–	–
C=CC[C@H](CC(=O)OC(C)(C)C)C(=O)OC[C@@H]1CCCN1C(=O)[C@H](CC=C)CC(=O)N[C@H](CO)Cc1ccccc1	·	–	·	·	·	·
CC1CCCCN1C(=O)CCC(=O)Nc1nnc(C2CCCCC2)s1 (stereo not drawn)	-6.9	–	–	–	–	–
COc1ccc(Cl)cc1Nc1nc(C)nc2c1nnn2Cc1ccccc1	–	–	–	–	–	–
Cc1ccccc1C(=O)N1CCC(C(=O)NCCc2ccc(S(N)(=O)=O)cc2)CC1	–	–	–	–	–	–
SMILES	KCNK9 inh	KCNK3 block	KCNQ1 act	Kir21 block	KCNQ1 block	hERG protect
O=C(Nc1cccnc1)c1c(F)c(F)c(F)c(F)c1F	–	–	–	–	–	–
Cc1ccc(NS(=O)(=O)c2cccc(C(=O)NNC(=O)c3cccn3C)c2)c(C)c1	–	–	–	–	–	–
CC(=O)NCCc1ccc(C(=O)COC(=O)C2CCCCC2)cc1	·	–	·	·	·	·
c1ccc(Nc2nc(N3CCCCC3)nc(N3CCCCC3)n2)cc1	–	–	–	–	9	–
S=C(N/N=C/c1cccc2ccccc12)Nc1cccc(Cl)c1	–	–	8	–	–	5.3
Cc1cc(C)nc(N/C(=N\S(=O)(=O)Cc2ccccc2)Nc2cccc(Cl)c2C)n1	–	–	–	–	–	–
O=C(NCCSc1c[nH]c2ccccc12)c1ccco1	–	–	–	–	–	–
O=C(CCC1CCCCC1)NCc1ccc(F)cc1	–	–	–	–	–	–

Bioassay records deposited in PubChem by Johns Hopkins Ion Channel Center.
